{"source": "ChEMBL document CHEMBL4219238", "about": "“Design, synthesis, molecular modelling and in vitro cytotoxicity analysis of novel carbamate derivatives as inhibitors of Monoacylglycerol lipase” (Bioorg Med Chem, 2018)", "key": {"B16-F10 [1]": {"system": "B16-F10", "assay": "Effect on MAGL mRNA expression in mouse B16F10 cells by RT-PCR method", "type": "functional"}, "HEK-293T [2]": {"system": "HEK-293T", "assay": "Induction of apoptosis in HEK293T cells assessed as late apoptotic cells at 10 uM after 48 hrs by Annexin V-FITC/propidium iodide staining based flow cytometry (reference value: 2.07%)", "type": "cell-based", "conditions": "human", "outline": "(§1)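 HEK293T (DMEM with 10% FBS) or MCF7 (DMEM/Ham's F-12 1:1, 10% FBS) cells treated 48 h with 10 μM compound or DMSO. Staining with Alexa Fluor 488 annexin V plus 5 μg/ml PI in HEPES/NaCl/CaCl2 binding buffer; 10,000 cells per sample read by flow cytometry; n = 3, mean ± S.E.M.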"}, "B16-F10 [3]": {"system": "B16-F10", "assay": "Induction of apoptosis in mouse B16F10 cells assessed as live cells at 75 nM after 48 hrs by Annexin V-FITC/propidium iodide staining based flow cytometry (reference value: 79.55%)", "type": "functional"}, "[4]": {"molecular_target": "T1, Fatty-acid amide hydrolase 1 (Homo sapiens) (UniProt O00519)", "T1 sequence (whole entry)": "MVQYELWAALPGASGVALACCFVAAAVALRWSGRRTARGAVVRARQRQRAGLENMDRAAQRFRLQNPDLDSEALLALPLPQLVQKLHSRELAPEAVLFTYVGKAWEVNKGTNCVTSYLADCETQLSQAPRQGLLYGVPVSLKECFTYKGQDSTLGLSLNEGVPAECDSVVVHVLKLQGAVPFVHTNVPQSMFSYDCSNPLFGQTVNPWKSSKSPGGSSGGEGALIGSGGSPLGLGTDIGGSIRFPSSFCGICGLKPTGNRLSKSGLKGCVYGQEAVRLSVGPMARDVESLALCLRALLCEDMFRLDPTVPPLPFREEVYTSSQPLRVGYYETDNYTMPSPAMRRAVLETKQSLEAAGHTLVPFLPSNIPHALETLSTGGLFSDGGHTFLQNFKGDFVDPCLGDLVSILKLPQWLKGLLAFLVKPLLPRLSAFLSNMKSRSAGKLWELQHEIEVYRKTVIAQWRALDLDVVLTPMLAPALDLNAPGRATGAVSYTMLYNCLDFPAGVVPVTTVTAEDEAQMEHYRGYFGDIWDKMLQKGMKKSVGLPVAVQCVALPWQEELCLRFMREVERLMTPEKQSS", "assay": "Inhibition of human FAAH at 10 uM using AAMCA as substrate preincubated for 1 hr followed by substrate addition measured after 30 mins by fluorescence assay relative to control", "outline": "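Recombinant human FAAH (C-terminal His-tagged, Sf21), 1 U/well, in 50 mM Tris-HCl, 1 mM EDTA, pH 9, preincubated 1 h at room temperature with 10 μM compound (final). AAMCA added to 20 μM final; fluorescence (ex 360/em 460 nm) read every 3 min for 30 min. Rate by linear regression, no-enzyme background subtracted, normalised to no-inhibitor control.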"}, "B16-F10 [5]": {"system": "B16-F10", "assay": "Induction of apoptosis in mouse B16F10 cells assessed as late apoptotic cells at 75 nM after 48 hrs by Annexin V-FITC/propidium iodide staining based flow cytometry (reference value: 13.54%)", "type": "functional"}, "MCF7 [6]": {"system": "MCF7", "assay": "Induction of apoptosis in human MCF7 cells assessed as early apoptotic cells at 10 uM after 48 hrs by Annexin V-FITC/propidium iodide staining based flow cytometry (reference value: 3.16%)", "type": "functional", "outline": "as §1"}, "MCF7 [7]": {"system": "MCF7", "assay": "Induction of apoptosis in human MCF7 cells assessed as live cells at 10 uM after 48 hrs by Annexin V-FITC/propidium iodide staining based flow cytometry (reference value: 82.58%)", "type": "functional", "outline": "as §1"}, "MCF7 [8]": {"system": "MCF7", "assay": "Induction of apoptosis in human MCF7 cells at 10 uM after 48 hrs by Annexin V-FITC/propidium iodide staining based flow cytometry", "type": "functional, cell-based", "outline": "as §1"}, "HEK-293T [9]": {"system": "HEK-293T", "assay": "Induction of apoptosis in HEK293T cells assessed as necrotic cells at 10 uM after 48 hrs by Annexin V-FITC/propidium iodide staining based flow cytometry (reference value: 8.09%)", "type": "cell-based", "conditions": "human", "outline": "as §1"}, "B16-F10 [10]": {"system": "B16-F10", "assay": "Antiproliferative activity against mouse B16F10 cells at 35 to 75 nM after 48 hrs by Cyto Tracker red dye based flow cytometry", "type": "functional, cell-based", "outline": "(§2)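 B16-F10 cells (Iscove's medium, 10% heat-inactivated FBS, 37 °C, 5% CO2) exposed to compound or DMSO for 48 h, stained with CytoTrack Red 628/643 and analysed by flow cytometry. Proliferation index (average number of cells that an initial cell became) expressed as fold change over DMSO control; n = 3; one-way ANOVA with Tukey post-test.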"}, "B16-F10 [11]": {"system": "B16-F10", "assay": "Antiproliferative activity against mouse B16F10 cells at 10 uM after 48 hrs by Cyto Tracker red dye based flow cytometry", "type": "functional, cell-based", "outline": "as §2"}, "B16-F10 [12]": {"system": "B16-F10", "assay": "Induction of apoptosis in mouse B16F10 cells assessed as late apoptotic cells at 10 uM after 48 hrs by Annexin V-FITC/propidium iodide staining based flow cytometry (reference value: 7.39%)", "type": "functional"}, "[13]": {"molecular_target": "T2, Monoglyceride lipase (Homo sapiens) (UniProt Q99685)", "T2 sequence (whole entry)": "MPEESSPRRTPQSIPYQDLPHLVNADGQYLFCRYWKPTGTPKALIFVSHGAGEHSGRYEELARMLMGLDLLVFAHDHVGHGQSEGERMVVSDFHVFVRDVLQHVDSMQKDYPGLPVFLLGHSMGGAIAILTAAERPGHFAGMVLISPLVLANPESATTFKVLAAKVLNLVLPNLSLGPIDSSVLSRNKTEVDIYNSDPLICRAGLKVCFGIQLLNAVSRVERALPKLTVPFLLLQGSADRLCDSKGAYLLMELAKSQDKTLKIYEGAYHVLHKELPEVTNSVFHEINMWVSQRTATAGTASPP", "assay": "Inhibition of MAGL in human MCF7 cells at 10 uM using 7-HRA as substrate preincubated for 6 hrs followed by substrate addition by fluorescence assay", "type": "cell-based", "outline": "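MCF7 cells cultured 6 h with 10 μM compound or DMSO, then lysed; MAGL activity measured on total cell lysate using the 7-HRA fluorogenic assay.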"}, "B16-F10 [14]": {"system": "B16-F10", "assay": "Induction of apoptosis in mouse B16F10 cells assessed as apoptotic cells after 48 hrs by Annexin V-FITC/propidium iodide staining based flow cytometry"}}, "note": "Calls of active or inactive are those of the source. No cut-off for these calls is given here."}
{"smiles": "O=C(Nc1cccc(-c2ccc(C(F)(F)F)cc2)c1)OCc1ccco1", "values": [{"measurement": "deltaCT", "setting": "B16-F10 [1]", "result": 11.05}, {"measurement": "Activity", "setting": "HEK-293T [2]", "result": 2.1, "unit": "%"}, {"measurement": "Activity", "setting": "B16-F10 [3]", "result": 62.84, "unit": "%"}, {"measurement": "inhibition", "setting": "[4]", "result": 10, "unit": "%"}, {"measurement": "Activity", "setting": "B16-F10 [5]", "result": 30.39, "unit": "%"}, {"measurement": "Activity", "setting": "MCF7 [6]", "result": 8.77, "unit": "%"}, {"measurement": "Activity", "setting": "MCF7 [7]", "result": 60.27, "unit": "%"}, {"measurement": "Activity", "setting": "MCF7 [8]", "result": "Active"}, {"measurement": "Activity", "setting": "HEK-293T [9]", "result": 8.4, "unit": "%"}, {"measurement": "Activity", "setting": "B16-F10 [10]", "result": "Active"}, {"measurement": "Activity", "setting": "B16-F10 [11]", "result": "Active"}, {"measurement": "Activity", "setting": "B16-F10 [12]", "result": 64.08, "unit": "%"}, {"measurement": "inhibition", "setting": "[13]", "result": "Active"}, {"measurement": "Activity", "setting": "B16-F10 [14]", "result": "Dose-dependent effect"}]}
